In assay [1] the test system is ZR-75-1. As to the kind of experiment: Increase in intracellular Ca2+ level in human ZR-75-1 cells at 40 uM treated for 25 secs by fura-2-AM dye-based spectrofluorophotometric analysis in presence of Ca2+ containing medium (reference value: 50 +/- 3 nM). The format is functional. The gist of the method:
(§1)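 Fura-2-loaded ZR-75-1 cells (0.5 million per 1 mL, stirred, 25 °C) in Ca2+-containing or Ca2+-free medium. Compound added at 25 s. 340/380 nm excitation, 510 nm emission at 1 s intervals, calibrated to nM. Concentration-response from baseline-subtracted area under curve (25–250 s) as % of 50 μM response in Ca2+ medium. EC50 from Hill fit. Three experiments.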

Assay [2] concerns ZR-75-1. Nature of the assay: Increase in intracellular Ca2+ level in human ZR-75-1 cells treated for 25 secs by fura-2-AM dye-based spectrofluorophotometric analysis in presence of Ca2+ containing medium. The assay is classed as functional, cell-based. The method, boiled down: as §1
Assay [3] concerns ZR-75-1. Nature of the assay: Induction of Ca2+ influx in human ZR-75-1 cells at 40 uM by measuring Mn2+ quenching of fura-2-AM for 200 secs by spectrofluorophotometric analysis in presence of Ca2+ containing medium. The format is functional, cell-based. The method, boiled down: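 Mn2+ quench assay: 50 μM MnCl2 added to fura-2-loaded ZR-75-1 cells in Ca2+-containing medium 1 min before recording. Excitation 360 nm (Ca2+-insensitive), emission 510 nm, 1 s intervals, 25 °C. Compound (40 μM) added during the trace, recorded up to 200 s. Arbitrary units, three experiments.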

The subject of assay [4] is ZR-75-1. Nature of the assay: Induction of apoptosis in human ZR-75-1 cells assessed as late apoptotic cells at 40 uM after 24 hrs by annexin V-FITC/propidium iodide staining-based flow cytometric analysis (reference value: 2.53%). The assay is classed as functional. The gist of the method: (§2)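 ZR-75-1 cells exposed to 20–40 μM compound for 24 h, with 5 μM BAPTA-AM or NAC added first where indicated. Cells stained with Alexa Fluor 488 annexin V/PI for 15 min, at least 20000 cells analysed by flow cytometry (488 nm excitation, 530/575 nm filters). Early = annexin V+/PI−, late = annexin V+/PI+. Three independent biological replicates.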

For assay [5], the system named is ZR-75-1. Nature of the assay: Increase in intracellular Ca2+ level in human ZR-75-1 cells at 40 uM treated for 90 secs post PLC inhibitor U73122 and ATP addition by fura-2-AM dye-based spectrofluorophotometric analysis in presence of Ca2+ free medium. The format is functional, cell-based. The method, boiled down:
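Performed in Ca2+-free medium with fura-2-loaded ZR-75-1 cells. Response expressed relative to 40 μM compound alone (100%). Three experiments.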

Assay [6] has as its system ZR-75-1. As to the kind of experiment: Effect on endoplasmic reticulum Ca2+ pump inhibitor BHQ-induced intracellular Ca2+ increase in human ZR-75-1 cells at 40 uM pretreated with BHQ followed by compound addition in presence of Ca2+ free medium. The assay is classed as functional, cell-based. The gist of the method:
(§3)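 ZR-75-1 cells loaded with 2 μM fura-2-AM for 30 min at 25 °C, then suspended in Ca2+-free medium (pH 7.4; 0.3 mM EGTA, 3 mM MgCl2). Stirred cuvette at 25 °C. Thapsigargin (1 μM) or BHQ (50 μM) given before or after 40 μM compound. Excitation 340/380 nm, emission 510 nm, read at 1 s intervals. [Ca2+]i calibrated with Triton X-100/CaCl2 then EGTA.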

The test system of assay [7] is ZR-75-1. Nature of the assay: Inhibition of endoplasmic reticulum Ca2+ pump inhibitor BHQ-induced intracellular Ca2+ increase in human ZR-75-1 cells at 40 uM pretreated with compound followed by BHQ induction in presence of Ca2+ free medium. The assay is classed as functional, cell-based. The method, boiled down: as §3
Assay [8] has as its system ZR-75-1. Nature of the assay: Induction of apoptosis in human ZR-75-1 cells assessed as early apoptotic cells at 20 uM after 24 hrs by annexin V-FITC/propidium iodide staining-based flow cytometric analysis (reference value: 6.84%). The assay is classed as functional. The method, boiled down:
as §2

Assay [9] deals with ZR-75-1. As to the kind of experiment: Cytotoxicity against human ZR-75-1 cells assessed as decrease in cell viability after 24 hrs by WST-1 assay. The format is functional, cell-based. The method, boiled down:
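WST-1 assay on ZR-75-1 cells seeded at 10000 cells/well, exposed to 0–50 μM compound for 24 h. Where used, 5 μM BAPTA-AM was given for 1 h beforehand, then cells were washed with Ca2+-containing medium. WST-1 incubation 30 min, A450 read. Viability expressed as % of compound-free control. Six wells per treatment, three separate experiments.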

Assay [10] relates to ZR-75-1. Nature of the assay: Induction of reactive oxygen species production in human ZR-75-1 cells at 30 uM after 24 hrs by DCFH-DA probe-based flow cytometric analysis (reference value: 3.623%). The format is functional. The method, boiled down: (§4)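 ZR-75-1 cells treated with 20–40 μM compound for 24 h, with 5 μM BAPTA-AM added first where indicated. Cells suspended at 1 × 10^6/mL, loaded with 10 μM DCFH-DA for 30 min at 37 °C. DCF read by flow cytometry (488 nm excitation, 530/30 nm filter, 10000 cells). % H2O2-positive (M1) after subtracting the baseline without probe. Three experiments.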

The test system of assay [11] is ZR-75-1. As to the kind of experiment: Induction of reactive oxygen species production in human ZR-75-1 cells at 40 uM after 24 hrs by DCFH-DA probe-based flow cytometric analysis (reference value: 3.623%). The format is functional. The method, boiled down: as §4
In assay [12] the test system is ZR-75-1. As to the kind of experiment: Induction of reactive oxygen species production in human ZR-75-1 cells at 20 to 40 uM after 24 hrs by DCFH-DA probe-based flow cytometric analysis in presence of Ca2+ containing medium with Ca2+ chelator BAPTA-AM. The assay is classed as functional, cell-based. The method, boiled down: as §4
The subject of assay [13] is ZR-75-1. As to the kind of experiment: Induction of apoptosis in human ZR-75-1 cells at 20 to 40 uM preincubated for 24 hrs followed by antioxidant N-Acetylcysteine addition by annexin V-FITC/propidium iodide staining-based flow cytometric analysis. The assay is classed as functional, cell-based. The gist of the method:
as §2

The test system of assay [14] is ZR-75-1. As to the kind of experiment: Induction of apoptosis in human ZR-75-1 cells at 20 to 50 uM preincubated for 24 hrs followed by antioxidant N-Acetylcysteine and Ca2+ chelator BAPTA-AM addition by annexin V-FITC/propidium iodide staining-based flow cytometric analysis. The assay is classed as functional, cell-based.
The subject of assay [15] is ZR-75-1. Nature of the assay: Induction of apoptosis in human ZR-75-1 cells assessed as increase in cleaved caspase-9 level at 20 to 40 uM after 24 hrs by Western immunoblot analysis. The format is functional, cell-based. The method, boiled down: (§5)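 Confluent ZR-75-1 cells (3 × 10^6/dish) treated with 20, 30 or 40 μM compound for 24 h. Where used, 5 μM BAPTA-AM or 5 μM NAC was added before the compound. About 50 μg lysate protein run on 10% SDS-PAGE, transferred to PVDF, probed for cleaved caspase-9/-3 and β-actin, chemiluminescence. Densitometry normalized to β-actin. Three experiments.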

The test system of assay [16] is ZR-75-1. Nature of the assay: Induction of apoptosis in human ZR-75-1 cells assessed as activation of caspase-9 at 20 to 40 uM preincubated for 24 hrs followed by Ca2+ chelator BAPTA-AM addition by Western immunoblot analysis. The assay is classed as functional, cell-based. The gist of the method:
as §5

Assay [17] has as its system ZR-75-1. As to the kind of experiment: Induction of apoptosis in human ZR-75-1 cells assessed as activation of caspase-3 at 20 to 40 uM preincubated for 24 hrs followed by antioxidant N-Acetylcysteine addition by Western immunoblot analysis. The assay is classed as functional, cell-based. The method, boiled down:
as §5

For assay [18], the system named is ZR-75-1. Nature of the assay: Increase in intracellular Ca2+ level in human ZR-75-1 cells at 50 uM treated for 25 secs by fura-2-AM dye-based spectrofluorophotometric analysis in presence of Ca2+ containing medium (reference value: 50 +/- 3 nM). The assay is classed as functional. The note with it: in the assay text read “40 uM treated” for “50 uM treated”. The gist of the method:
as §1

The source made the active and inactive calls. No cut-off for these calls is given here.

As for `O=c1cc(-c2ccccc2)oc2cc(O)c(O)c(O)c12` [BAICALEIN], the Activity in assay [1] was 220 nM; in [2], “Dose-dependent effect”; in assay [4], 6.32%; in [8], 22.71%; in assay [9], “Dose-dependent effect”; in [10] it was 32.663%. The values for the Activity in [11] and in assay [18] were 43.227% and 220 nM, respectively. The half-maximal effective concentration (EC50) in [2] worked out at 25 µM. Moreover, the result in assay [3] and in assay [15] was Active. In addition, the result in [5], in assay [6], in assay [12], in assay [13], in assay [14] and in assay [16] was inactive. The outcome in assay [17] was inactive. Moreover, the inhibition entry in [7] was “Active”.

For the origin of these results see ChEMBL document CHEMBL3596101, “The Mechanism of Ca(2+) Movement in the Involvement of Baicalein-Induced Cytotoxicity in ZR-75-1 Human Breast Cancer Cells” (J Nat Prod, 2015).
